From ChEMBL document CHEMBL3232989, “First identification of boronic species as novel potential inhibitors of the Staphylococcus aureus NorA efflux pump” (J Med Chem, 2014)

Experiments:
Staphylococcus aureus [1] = assay: Toxicity in fluoroquinolone-resistant Staphylococcus aureus 1199B expressing NorA at 100 ug/ml after 24 hrs by microdilution method; format: organism-based
Procedure, shortened: (§1)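 Single-point screen at 100 μg/mL of compound alone in MH broth microdilution, 10^6 CFU/mL, 24 h at 37 °C. Growth is read at 620 nm and visually, giving percent growth inhibition. Compounds inhibiting more than 90% then go to MIC determination. Duplicates.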

[2] = biological target: T1, Quinolone resistance protein NorA (Staphylococcus aureus) (UniProt P0A0J7); assay: Inhibition of NorA in fluoroquinolone-resistant Staphylococcus aureus 1199B assessed as potentiation of 4 ug/ml of ciprofloxacin MIC at 100 ug/ml after 24 hrs by microdilution method
T1 sequence (whole entry): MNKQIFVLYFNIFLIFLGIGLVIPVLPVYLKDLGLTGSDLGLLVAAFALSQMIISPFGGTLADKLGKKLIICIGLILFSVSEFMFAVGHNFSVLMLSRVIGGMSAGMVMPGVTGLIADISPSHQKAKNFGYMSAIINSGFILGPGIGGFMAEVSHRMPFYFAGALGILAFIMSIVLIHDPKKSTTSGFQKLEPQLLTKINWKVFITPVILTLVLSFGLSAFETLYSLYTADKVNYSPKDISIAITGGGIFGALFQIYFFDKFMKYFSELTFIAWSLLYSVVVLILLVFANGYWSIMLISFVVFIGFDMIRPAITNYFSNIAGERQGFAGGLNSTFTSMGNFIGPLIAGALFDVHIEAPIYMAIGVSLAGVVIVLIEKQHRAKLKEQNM
Procedure, shortened: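 Combination with ciprofloxacin 4 μg/mL (MIC/4) against SA-1199B in MH broth microdilution, 10^6 CFU/mL, 24 h at 37 °C, read at 620 nm and visually. Compounds are first screened at 100 μg/mL; actives are 2-fold serially diluted. MMC4 is the lowest inhibitor concentration giving antibacterial activity with subinhibitory ciprofloxacin. Duplicates.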

Staphylococcus aureus [3] = assay: Toxicity in Staphylococcus aureus ATCC 25923 at 100 ug/ml after 24 hrs by microdilution method; format: organism-based; procedure, shortened: as §1
Staphylococcus aureus [4] = assay: Toxicity in Staphylococcus aureus ATCC 25923 after 24 hrs by microdilution method; format: organism-based
Procedure, shortened: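 Mueller–Hinton broth microdilution; inoculum from frozen culture grown 18 h at 37 °C, 10^6 CFU/mL per well. Compounds (10 mg/mL DMSO stock) in 2-fold serial dilutions, highest 128 mg/L, first screened at 100 μg/mL. MIC = complete growth inhibition after 24 h at 37 °C, read at 620 nm and visually; duplicate; ampicillin control.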

Structure (SMILES): Cc1cc(B(O)O)c(C)s1
- growth inhibition (GI) (Staphylococcus aureus [1]): < 90%
- Activity [2]: 16 µg/mL
- growth inhibition (GI) (Staphylococcus aureus [3]): < 90%
- MIC (Staphylococcus aureus [4]): >= 64 ug ml-1

Structure (SMILES): OB(O)c1cc(Cl)ncc1Cl
- growth inhibition (GI) (Staphylococcus aureus [1]): < 90%
- Activity [2]: 64 µg/mL
- growth inhibition (GI) (Staphylococcus aureus [3]): < 90%
- MIC (Staphylococcus aureus [4]): >= 64 ug ml-1

Structure (SMILES): CCOc1ccc(B(OC(C)(C)C(C)(C)O)OC(C)(C)C(C)(C)O)cn1
- growth inhibition (GI) (Staphylococcus aureus [1]): < 90%
- Activity [2]: 128 µg/mL
- growth inhibition (GI) (Staphylococcus aureus [3]): < 90%
- MIC (Staphylococcus aureus [4]): >= 64 ug ml-1

Structure (SMILES): Cc1cc(B(OC(C)(C)C(C)(C)O)OC(C)(C)C(C)(C)O)ccn1
- growth inhibition (GI) (Staphylococcus aureus [1]): < 90%
- Activity [2]: > 128 µg/mL
- growth inhibition (GI) (Staphylococcus aureus [3]): < 90%
- MIC (Staphylococcus aureus [4]): >= 64 ug ml-1

Structure (SMILES): OB(O)c1ccccc1F
- growth inhibition (GI) (Staphylococcus aureus [1]): < 90%
- Activity [2]: 16 µg/mL
- growth inhibition (GI) (Staphylococcus aureus [3]): < 90%
- MIC (Staphylococcus aureus [4]): >= 64 ug ml-1

Structure (SMILES): OB(O)c1ccccc1-c1ccccc1
- growth inhibition (GI) (Staphylococcus aureus [1]): < 90%
- Activity [2]: > 128 µg/mL
- growth inhibition (GI) (Staphylococcus aureus [3]): < 90%
- MIC (Staphylococcus aureus [4]): >= 64 ug ml-1

Structure (SMILES): CC(C)(O)C(C)(C)OB(OC(C)(C)C(C)(C)O)c1ccnc(Cl)c1Cl
- growth inhibition (GI) (Staphylococcus aureus [1]): < 90%
- Activity [2]: 32 µg/mL
- growth inhibition (GI) (Staphylococcus aureus [3]): < 90%
- MIC (Staphylococcus aureus [4]): >= 64 ug ml-1

Structure (SMILES): CC(C)(O)C(C)(C)OB(OC(C)(C)C(C)(C)O)c1ccncc1
- growth inhibition (GI) (Staphylococcus aureus [1]): < 90%
- Activity [2]: > 128 µg/mL
- growth inhibition (GI) (Staphylococcus aureus [3]): < 90%
- MIC (Staphylococcus aureus [4]): >= 64 ug ml-1

Structure (SMILES): CC(C)(O)C(C)(C)OB(OC(C)(C)C(C)(C)O)c1ccc(Cl)nc1
- growth inhibition (GI) (Staphylococcus aureus [1]): < 90%
- Activity [2]: 128 µg/mL
- growth inhibition (GI) (Staphylococcus aureus [3]): < 90%
- MIC (Staphylococcus aureus [4]): >= 64 ug ml-1

Structure (SMILES): Cc1cccc(C)c1B(O)O
- growth inhibition (GI) (Staphylococcus aureus [1]): < 90%
- Activity [2]: > 128 µg/mL
- growth inhibition (GI) (Staphylococcus aureus [3]): < 90%
- MIC (Staphylococcus aureus [4]): >= 64 ug ml-1

Structure (SMILES): N#Cc1c(B(O)O)ccnc1Cl
- growth inhibition (GI) (Staphylococcus aureus [1]): < 90%
- Activity [2]: > 128 µg/mL
- growth inhibition (GI) (Staphylococcus aureus [3]): < 90%
- MIC (Staphylococcus aureus [4]): >= 64 ug ml-1

Structure (SMILES): COc1ncccc1B(O)O
- growth inhibition (GI) (Staphylococcus aureus [1]): < 90%
- Activity [2]: 16 µg/mL
- growth inhibition (GI) (Staphylococcus aureus [3]): < 90%
- MIC (Staphylococcus aureus [4]): >= 64 ug ml-1

Structure (SMILES): Cc1cc(B(O)O)cnc1N1CCOCC1
- growth inhibition (GI) (Staphylococcus aureus [1]): < 90%
- Activity [2]: 64 µg/mL
- growth inhibition (GI) (Staphylococcus aureus [3]): < 90%
- MIC (Staphylococcus aureus [4]): >= 64 ug ml-1

Structure (SMILES): O[B-](O)(O)c1cccnc1.[Na+]
- growth inhibition (GI) (Staphylococcus aureus [1]): < 90%
- Activity [2]: 128 µg/mL
- growth inhibition (GI) (Staphylococcus aureus [3]): < 90%
- MIC (Staphylococcus aureus [4]): >= 64 ug ml-1

Structure (SMILES): CSc1ncccc1B(O)O
- growth inhibition (GI) (Staphylococcus aureus [1]): < 90%
- Activity [2]: > 128 µg/mL
- growth inhibition (GI) (Staphylococcus aureus [3]): < 90%
- MIC (Staphylococcus aureus [4]): >= 64 ug ml-1

Structure (SMILES): OB(O)c1ccccc1 [PHENYLBORONIC ACID]
- growth inhibition (GI) (Staphylococcus aureus [1]): < 90%
- Activity [2]: 32 µg/mL
- growth inhibition (GI) (Staphylococcus aureus [3]): < 90%
- MIC (Staphylococcus aureus [4]): >= 64 ug ml-1

Structure (SMILES): Cn1c(B2OC(C)(C)C(C)(C)O2)cnc1Cl
- growth inhibition (GI) (Staphylococcus aureus [1]): < 90%
- Activity [2]: 128 µg/mL
- growth inhibition (GI) (Staphylococcus aureus [3]): < 90%
- MIC (Staphylococcus aureus [4]): >= 64 ug ml-1

Structure (SMILES): CCc1ccc(B(OC(C)(C)C(C)(C)O)OC(C)(C)C(C)(C)O)cc1
- growth inhibition (GI) (Staphylococcus aureus [1]): < 90%
- Activity [2]: 32 µg/mL
- growth inhibition (GI) (Staphylococcus aureus [3]): < 90%
- MIC (Staphylococcus aureus [4]): >= 64 ug ml-1

Structure (SMILES): O=C(O)c1ccc(B(O)O)cc1
- growth inhibition (GI) (Staphylococcus aureus [1]): < 90%
- Activity [2]: > 128 µg/mL
- growth inhibition (GI) (Staphylococcus aureus [3]): < 90%
- MIC (Staphylococcus aureus [4]): >= 64 ug ml-1

Structure (SMILES): OB(O)c1cccnc1Br
- growth inhibition (GI) (Staphylococcus aureus [1]): < 90%
- Activity [2]: > 128 µg/mL
- growth inhibition (GI) (Staphylococcus aureus [3]): < 90%
- MIC (Staphylococcus aureus [4]): >= 64 ug ml-1

Structure (SMILES): CC(C)[Si](Oc1ncc(B2OC(C)(C)C(C)(C)O2)o1)(C(C)C)C(C)C
- growth inhibition (GI) (Staphylococcus aureus [1]): < 90%
- Activity [2]: > 128 µg/mL
- growth inhibition (GI) (Staphylococcus aureus [3]): < 90%
- MIC (Staphylococcus aureus [4]): >= 64 ug ml-1

Structure (SMILES): CC(C)(O)C(C)(C)OB(OC(C)(C)C(C)(C)O)c1ccc(F)nc1
- growth inhibition (GI) (Staphylococcus aureus [1]): < 90%
- Activity [2]: 128 µg/mL
- growth inhibition (GI) (Staphylococcus aureus [3]): < 90%
- MIC (Staphylococcus aureus [4]): >= 64 ug ml-1

Structure (SMILES): COc1nccc(B(O)O)c1Cl
- growth inhibition (GI) (Staphylococcus aureus [1]): < 90%
- Activity [2]: 32 µg/mL
- growth inhibition (GI) (Staphylococcus aureus [3]): < 90%
- MIC (Staphylococcus aureus [4]): >= 64 ug ml-1

Structure (SMILES): CC(C)(O)C(C)(C)OB(OC(C)(C)C(C)(C)O)c1ccncc1C#N
- growth inhibition (GI) (Staphylococcus aureus [1]): < 90%
- Activity [2]: > 128 µg/mL
- growth inhibition (GI) (Staphylococcus aureus [3]): < 90%
- MIC (Staphylococcus aureus [4]): >= 64 ug ml-1

Structure (SMILES): CC(C)(O)C(C)(C)OB(OC(C)(C)C(C)(C)O)c1ccncc1Br
- growth inhibition (GI) (Staphylococcus aureus [1]): < 90%
- Activity [2]: > 128 µg/mL
- growth inhibition (GI) (Staphylococcus aureus [3]): < 90%
- MIC (Staphylococcus aureus [4]): >= 64 ug ml-1

Structure (SMILES): OB(O)c1ccnc(Cl)c1Cl
- growth inhibition (GI) (Staphylococcus aureus [1]): < 90%
- Activity [2]: 32 µg/mL
- growth inhibition (GI) (Staphylococcus aureus [3]): < 90%
- MIC (Staphylococcus aureus [4]): >= 64 ug ml-1

Structure (SMILES): Cc1c[nH]nc1B(O)O
- growth inhibition (GI) (Staphylococcus aureus [1]): < 90%
- Activity [2]: 64 µg/mL
- growth inhibition (GI) (Staphylococcus aureus [3]): < 90%
- MIC (Staphylococcus aureus [4]): >= 64 ug ml-1

Structure (SMILES): Cc1cc(B(O)O)cnc1Br
- growth inhibition (GI) (Staphylococcus aureus [1]): < 90%
- Activity [2]: 32 µg/mL
- growth inhibition (GI) (Staphylococcus aureus [3]): < 90%
- MIC (Staphylococcus aureus [4]): >= 64 ug ml-1

Structure (SMILES): CC1(C)OB(c2cnn(C(=O)c3ccccc3)c2)OC1(C)C
- growth inhibition (GI) (Staphylococcus aureus [1]): < 90%
- Activity [2]: 128 µg/mL
- growth inhibition (GI) (Staphylococcus aureus [3]): < 90%
- MIC (Staphylococcus aureus [4]): >= 64 ug ml-1

Structure (SMILES): Cc1cc(B(OC(C)(C)C(C)(C)O)OC(C)(C)C(C)(C)O)cnc1Cl
- growth inhibition (GI) (Staphylococcus aureus [1]): < 90%
- Activity [2]: 32 µg/mL
- growth inhibition (GI) (Staphylococcus aureus [3]): < 90%
- MIC (Staphylococcus aureus [4]): >= 64 ug ml-1

Structure (SMILES): CC(C)(O)C(C)(C)OB(OC(C)(C)C(C)(C)O)c1cccnc1C#N
- growth inhibition (GI) (Staphylococcus aureus [1]): < 90%
- Activity [2]: > 128 µg/mL
- growth inhibition (GI) (Staphylococcus aureus [3]): < 90%
- MIC (Staphylococcus aureus [4]): >= 64 ug ml-1

Structure (SMILES): F[B-](F)(F)c1cccnc1.[K+]
- growth inhibition (GI) (Staphylococcus aureus [1]): < 90%
- Activity [2]: > 128 µg/mL
- growth inhibition (GI) (Staphylococcus aureus [3]): < 90%
- MIC (Staphylococcus aureus [4]): >= 64 ug ml-1

Structure (SMILES): CCOC(=O)Nc1ncc(B2OC(C)(C)C(C)(C)O2)s1
- growth inhibition (GI) (Staphylococcus aureus [1]): < 90%
- Activity [2]: > 128 µg/mL
- growth inhibition (GI) (Staphylococcus aureus [3]): < 90%
- MIC (Staphylococcus aureus [4]): >= 64 ug ml-1

Structure (SMILES): CCOC(=O)c1ccccc1B(O)O
- growth inhibition (GI) (Staphylococcus aureus [1]): < 90%
- Activity [2]: > 128 µg/mL
- growth inhibition (GI) (Staphylococcus aureus [3]): < 90%
- MIC (Staphylococcus aureus [4]): >= 64 ug ml-1

Structure (SMILES): CC(C)(O)C(C)(C)OB(OC(C)(C)C(C)(C)O)c1cc(Br)cnc1Cl
- growth inhibition (GI) (Staphylococcus aureus [1]): < 90%
- Activity [2]: 128 µg/mL
- growth inhibition (GI) (Staphylococcus aureus [3]): < 90%
- MIC (Staphylococcus aureus [4]): >= 64 ug ml-1

Structure (SMILES): CC(C)(O)C(C)(C)OB(OC(C)(C)C(C)(C)O)c1ccnc(F)c1Cl
- growth inhibition (GI) (Staphylococcus aureus [1]): < 90%
- Activity [2]: 16 µg/mL
- growth inhibition (GI) (Staphylococcus aureus [3]): < 90%
- MIC (Staphylococcus aureus [4]): >= 64 ug ml-1

Structure (SMILES): OB(O)c1cc(Br)cnc1Cl
- growth inhibition (GI) (Staphylococcus aureus [1]): < 90%
- Activity [2]: 32 µg/mL
- growth inhibition (GI) (Staphylococcus aureus [3]): < 90%
- MIC (Staphylococcus aureus [4]): >= 64 ug ml-1
